In ChEMBL document CHEMBL1817584, “Synthesis of novel fluconazoliums and their evaluation for antibacterial and antifungal activities” (2011) one finds MIC and Ratio data, which are given here for seven compounds.

For experiment [1], the system named is Pseudomonas aeruginosa. In words: Antibacterial activity against Pseudomonas aeruginosa ATCC 27853 after 24 hrs by twofold serial dilution method. The class given is functional. The settings on record: ATCC 27853, 24 h. In outline: (§1)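 Each bacterial suspension was adjusted with sterile saline to 1 × 10⁵ CFU. Compounds were first dissolved in DMSO as stock solutions, then diluted in Mueller–Hinton broth in twofold steps (8, 4, 2, 1, 0.5, 0.25). Dilutions were inoculated and incubated at 37 °C for 24 h, and MIC was read. DMSO plus inoculum without drug served as a solvent control.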

Experiment [2] has as its system Aspergillus fumigatus. In words: Antifungal activity against Aspergillus fumigatus ATCC 96918 after 24 hrs by twofold serial dilution method. The class given is functional. The conditions noted are these: ATCC 96918, 24 h. In outline: (§2)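 A fungal spore suspension was made in sterile distilled water from a 1-day-old culture grown on Sabouraud agar, then tested against serial dilutions of compounds (DMSO stocks) to determine MIC.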

The subject of experiment [3] is Staphylococcus aureus. Nature of the experiment: Ratio of Chloromycin MIC to compound MIC for Staphylococcus aureus ATCC 6538. The format is functional.
Experiment [4] deals with Escherichia coli. In words: Antibacterial activity against Escherichia coli ATCC 8099 after 24 hrs by twofold serial dilution method. The format is functional. The settings on record: ATCC 8099, 24 h. In outline:
as §1

The test system of experiment [5] is Staphylococcus aureus. In words: Antibacterial activity against Staphylococcus aureus ATCC 6538 after 24 hrs by twofold serial dilution method. The format is functional. The conditions noted are these: ATCC 6538, 24 h. In outline: as §1
Experiment [6] concerns Staphylococcus aureus. In words: Antibacterial activity against methicillin-resistant Staphylococcus aureus N315 after 24 hrs by twofold serial dilution method. The format is functional. The settings on record: N315, 24 h. In outline: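 Compounds were dissolved in DMSO as stock, then diluted twofold in Mueller–Hinton broth. Chloromycin and norfloxacin were run as reference drugs. The inoculum was adjusted in sterile saline to 1 × 10⁵ CFU, and a DMSO-plus-inoculum well served as solvent control. Plates were incubated at 37 °C for 24 h and read as MIC.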

For experiment [7], the system named is Candida albicans. In words: Antifungal activity against Candida albicans ATCC 76615 after 24 hrs by twofold serial dilution method. The class given is functional. The settings on record: ATCC 76615, 24 h. In outline: as §2
Experiment [8] deals with Bacillus. Nature of the experiment: Antibacterial activity against Bacillus proteus ATCC 13315 after 24 hrs by twofold serial dilution method. The class given is functional. The settings on record: ATCC 13315, 24 h. In outline:
as §1

Experiment [9] deals with Bacillus subtilis. Nature of the experiment: Antibacterial activity against Bacillus subtilis ATCC 21216 after 24 hrs by twofold serial dilution method. The class given is functional. The conditions noted are these: ATCC 21216, 24 h. In outline: as §1
Experiment [10] has as its system Staphylococcus aureus. Nature of the experiment: Ratio of Norfloxacin MIC to compound MIC for Staphylococcus aureus ATCC 6538. The class given is functional.
For experiment [11], the system named is Bacillus. Nature of the experiment: Ratio of Chloromycin MIC to compound MIC for Bacillus proteus ATCC 13315. The format is functional.
Experiment [12] relates to Escherichia coli. Nature of the experiment: Ratio of Chloromycin MIC to compound MIC for Escherichia coli ATCC 8099. The format is functional.
In experiment [13] the test system is Bacillus subtilis. Nature of the experiment: Ratio of Chloromycin MIC to compound MIC for Bacillus subtilis ATCC 21216. The class given is functional.
The subject of experiment [14] is Pseudomonas aeruginosa. In words: Ratio of Chloromycin MIC to compound MIC for Pseudomonas aeruginosa ATCC 27853. The class given is functional.
Experiment [15] relates to Aspergillus fumigatus. In words: Ratio of Fluconazole MIC to compound MIC for Aspergillus fumigatus ATCC 96918.

Turning to `CCCCCCCC[n+]1cnn(CC(O)(Cn2c[n+](CCCCCCCC)cn2)c2ccc(F)cc2F)c1.[Br-].[Br-]`, the MIC stood at 8 µg/mL in experiment [1]; 128 µg/mL in experiment [2]; 1 µg/mL in experiment [4]; 1 µg/mL in experiment [5]; 8 µg/mL in experiment [6]; 2 µg/mL in [7]. The MIC came to 64 µg/mL in experiment [8] and 32 µg/mL in [9]. Besides, the Ratio is reported as 64 in experiment [3] and 8 in experiment [10].

For the compound `OC(Cn1c[n+](Cc2ccc(Cl)cc2Cl)cn1)(Cn1c[n+](Cc2ccc(Cl)cc2Cl)cn1)c1ccc(F)cc1F.[Cl-].[Cl-]`, the MIC was 4 µg/mL in [1]; 128 µg/mL in [2]; 4 µg/mL in experiment [4]; 8 µg/mL in [5]; 4 µg/mL in experiment [6]; 16 µg/mL in experiment [7]. Further, the results for the MIC in [8] and in [9] were 0.5 µg/mL and 16 µg/mL, respectively. For the same compound, the Ratio in [11] is recorded as 32.

Take `F[P-](F)(F)(F)(F)F.F[P-](F)(F)(F)(F)F.OC(Cn1c[n+](Cc2ccc(Cl)cc2Cl)cn1)(Cn1c[n+](Cc2ccc(Cl)cc2Cl)cn1)c1ccc(F)cc1F`: the MIC was 64 µg/mL in experiment [1]; 256 µg/mL in [2]; no more than 0.25 µg/mL in experiment [4]; 32 µg/mL in experiment [5]; 32 µg/mL in experiment [6]; 128 µg/mL in experiment [7]. Further, the MIC worked out at 1 µg/mL in [8] and 32 µg/mL in experiment [9]. In addition, the Ratio in experiment [12] was determined as 256.

With `OC(Cn1c[n+](CCOc2ccc3ccccc3c2)cn1)(Cn1c[n+](CCOc2ccc3ccccc3c2)cn1)c1ccc(F)cc1F.[Br-].[Br-]`, the MIC in experiment [1] was found to be 8 µg/mL; in [2], 128 µg/mL; in [4] it was 2 µg/mL; in [5], 4 µg/mL; in experiment [6], 32 µg/mL; in [7] it was 8 µg/mL. In addition, the MIC amounted to 4 µg/mL in experiment [8] and 64 µg/mL in experiment [9]. The Ratio in experiment [3], in experiment [11], in experiment [13], in [14] and in experiment [12] was 4 throughout.

As to `O=C1c2cccc3c(Br)ccc(c23)C(=O)N1CCC[n+]1cnn(CC(O)(Cn2c[n+](CCCN3C(=O)c4cccc5c(Br)ccc(c45)C3=O)cn2)c2ccc(F)cc2F)c1.[Br-].[Br-]`, the Ratio in experiment [15] was 8. Besides, the minimum inhibitory concentration (MIC) was 16 µg/mL in [1]; 16 µg/mL in [2]; 8 µg/mL in [4]; 8 µg/mL in experiment [5]; 4 µg/mL in experiment [6]; 8 µg/mL in experiment [7]. For the same compound, the MIC in experiment [8] was 32 µg/mL; in [9], 64 µg/mL.

With `O=C1c2cccc3c(Br)ccc(c23)C(=O)N1CCCCCC[n+]1cnn(CC(O)(Cn2c[n+](CCCCCCN3C(=O)c4cccc5c(Br)ccc(c45)C3=O)cn2)c2ccc(F)cc2F)c1.[Br-].[Br-]`, the Ratio in experiment [15] was 8. In addition, the MIC in experiment [1] is 32 µg/mL; in experiment [2], 32 µg/mL; in experiment [4] it was 8 µg/mL; in experiment [5] it was 8 µg/mL; in experiment [6], 16 µg/mL; in experiment [7], 16 µg/mL. In addition, the MIC in [8] and in experiment [9] was 64 µg/mL in each case.

As to `O=C1c2cccc3c(Br)ccc(c23)C(=O)N1CCCCCCn1c[n+](Cc2ccc(F)cc2F)cn1.[Br-]`, the MIC in experiment [1] is 8 µg/mL; in experiment [2], 64 µg/mL; in experiment [4] it was 32 µg/mL; in experiment [5], 16 µg/mL; in experiment [6], 64 µg/mL; in experiment [7], 64 µg/mL. Also, the MIC in experiment [8] was found to be 16 µg/mL; in [9] it was 128 µg/mL.
